Source: paper PMC4545378 (Cancer chemotherapy and pharmacology, 2015)
“And” between values parts separate entries of the source, which are not always exact repeats. Equal entries are not always repeated. “Also recorded” adds a separate entry of the source. Where two headings read alike, the source gives them in different places.

What was measured:
RBCs [1] = experiment: Effect of RBC concentration on BEN metabolism; assay type: in vitro ADME, human; details: BEN 10 μg/mL, 37 °C
Method in brief: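 RBCs taken from the bottom of the packed layer, avoiding the buffy coat, and resuspended in plasma at 0, 0.1, 1 and 10%. Test compound spiked at 10 μg/mL and incubated at 37 °C in a shaking bath. Aliquots taken from 0 to 360 min and at 24 h; remaining parent measured by LC-MS/MS.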

RBCs [2] = assay type: in vitro ADME, human; details: 10% RBCs, all incubations (with and without CO or N2), BEN 3 μg/mL
RBCs [3] = experiment: BEN metabolism in 10% RBCs with ALDH and AO inhibitor; assay type: in vitro ADME, human; details: for inhibition of BEN metabolism (conversion of BEN to BA) in RBC: 10% RBCs in plasma, inhibitor 150 μM
lysed RBCs = experiment: BEN in lysed blood; assay type: in vitro ADME, human
Method in brief: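 10% RBCs in plasma lysed by three freeze-thaw cycles and incubated at 37 °C alongside unlysed cells. Test compound added at 10 μg/mL final; sampled at 5, 60, 120 and 180 min. In a cofactor arm, NADH or NADPH (500 μM final) was added to lysed RBCs and sampling ran from 5 to 120 min. Parent quantified by LC-MS/MS.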

BEN blood partitioning = assay type: in vitro ADME, human; details: 50% RBCs in plasma, on ice
Method in brief: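 Blood (50% RBCs in plasma) held on ice with 1 mM disulfiram for 10 min, then dosed with test compound at 1000 ng/mL final. Blood sampled at 5–30 min and spun at 12,000 × g for 2 min; plasma acidified with H2SO4 and analysed by LC-MS/MS. Run in parallel in 100% plasma, in triplicate. Ratio taken as plasma-only concentration divided by plasma concentration from the 50%-RBC incubation.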

RBCs [4] = experiment: Apparent Vmax and Km determination in 10% RBCs in plasma; assay type: in vitro ADME, human
purified human ALDH1A1 = target: T1, purified human ALDH1A1 (Homo sapiens, UniProt P00352); experiment: Metabolism using purified ALDH isoforms: ALDH1A1; assay type: biochemical
T1 sequence (P00352 1-501): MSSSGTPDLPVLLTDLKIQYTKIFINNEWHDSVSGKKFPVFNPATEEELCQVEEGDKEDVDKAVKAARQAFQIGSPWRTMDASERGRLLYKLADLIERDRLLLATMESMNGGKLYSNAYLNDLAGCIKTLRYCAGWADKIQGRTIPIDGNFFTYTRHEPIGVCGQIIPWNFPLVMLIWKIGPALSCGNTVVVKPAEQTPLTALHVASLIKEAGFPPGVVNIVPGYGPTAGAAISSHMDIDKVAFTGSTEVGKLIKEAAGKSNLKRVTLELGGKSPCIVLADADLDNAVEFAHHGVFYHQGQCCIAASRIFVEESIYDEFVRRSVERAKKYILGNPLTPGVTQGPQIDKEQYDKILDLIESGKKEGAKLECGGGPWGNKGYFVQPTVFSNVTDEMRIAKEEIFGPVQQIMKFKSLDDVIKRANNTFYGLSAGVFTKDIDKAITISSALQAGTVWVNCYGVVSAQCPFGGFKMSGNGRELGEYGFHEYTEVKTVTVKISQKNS
Method in brief: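 Purified human ALDH1A1 (5 μg/mL) in […] pH 7.4 with 200 mM KCl and 4 mM DTT, plus test compound at 1000 ng/mL. Pre-incubated 10 min at 37 °C, then started with NAD or […] (1 mM) as the isozyme requires. Sampled at 0–60 min into H2SO4, acetonitrile-extracted, and parent and […] measured by LC-MS/MS. Inhibition arms used anti-ALDH1A1 antibody or disulfiram. Three independent experiments; rate normalised per μg enzyme.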

ALDH2 = target: T2, ALDH2 (Homo sapiens, UniProt P05091); experiment: Metabolism using purified ALDH isoforms: ALDH2; assay type: biochemical; details: purified ALDH2, BEN 1000 ng/mL
T2 sequence (P05091 18-517): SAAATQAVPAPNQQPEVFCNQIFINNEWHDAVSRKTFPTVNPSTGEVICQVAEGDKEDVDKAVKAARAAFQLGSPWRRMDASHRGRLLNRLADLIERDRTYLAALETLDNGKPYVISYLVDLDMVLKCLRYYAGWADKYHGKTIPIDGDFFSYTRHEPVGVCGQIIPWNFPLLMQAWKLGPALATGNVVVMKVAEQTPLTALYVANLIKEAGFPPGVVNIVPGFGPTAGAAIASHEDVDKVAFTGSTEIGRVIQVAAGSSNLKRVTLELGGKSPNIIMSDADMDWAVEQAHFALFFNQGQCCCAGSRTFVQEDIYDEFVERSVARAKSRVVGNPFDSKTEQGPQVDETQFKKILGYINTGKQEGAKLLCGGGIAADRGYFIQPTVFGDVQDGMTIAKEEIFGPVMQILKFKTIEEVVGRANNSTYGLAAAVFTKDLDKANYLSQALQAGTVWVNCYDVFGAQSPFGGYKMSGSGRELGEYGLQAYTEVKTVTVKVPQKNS

ALDH3A1 = target: T3, ALDH3A1 (Homo sapiens, UniProt P30838); experiment: Metabolism using purified ALDH isoforms: ALDH3A1; assay type: biochemical; details: purified ALDH3A1, BEN 1000 ng/mL
T3 sequence (P30838 1-453): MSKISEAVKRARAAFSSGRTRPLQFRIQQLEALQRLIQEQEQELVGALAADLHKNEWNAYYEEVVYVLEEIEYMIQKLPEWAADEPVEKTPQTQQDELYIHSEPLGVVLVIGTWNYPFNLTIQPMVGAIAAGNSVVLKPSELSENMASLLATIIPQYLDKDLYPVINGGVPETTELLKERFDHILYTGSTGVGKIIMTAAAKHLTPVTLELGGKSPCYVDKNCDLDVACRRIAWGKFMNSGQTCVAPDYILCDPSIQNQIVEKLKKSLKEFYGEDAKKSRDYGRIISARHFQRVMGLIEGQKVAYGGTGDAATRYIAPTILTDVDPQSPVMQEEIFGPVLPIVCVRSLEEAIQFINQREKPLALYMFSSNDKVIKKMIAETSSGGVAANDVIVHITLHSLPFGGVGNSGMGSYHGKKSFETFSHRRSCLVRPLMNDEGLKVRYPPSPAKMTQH

ALDH5A1 = target: T4, ALDH5A1 (Homo sapiens, UniProt P51649); experiment: Metabolism using purified ALDH isoforms: ALDH5A1; assay type: biochemical; details: purified ALDH5A1, BEN 1000 ng/mL
T4 sequence (P51649 48-535): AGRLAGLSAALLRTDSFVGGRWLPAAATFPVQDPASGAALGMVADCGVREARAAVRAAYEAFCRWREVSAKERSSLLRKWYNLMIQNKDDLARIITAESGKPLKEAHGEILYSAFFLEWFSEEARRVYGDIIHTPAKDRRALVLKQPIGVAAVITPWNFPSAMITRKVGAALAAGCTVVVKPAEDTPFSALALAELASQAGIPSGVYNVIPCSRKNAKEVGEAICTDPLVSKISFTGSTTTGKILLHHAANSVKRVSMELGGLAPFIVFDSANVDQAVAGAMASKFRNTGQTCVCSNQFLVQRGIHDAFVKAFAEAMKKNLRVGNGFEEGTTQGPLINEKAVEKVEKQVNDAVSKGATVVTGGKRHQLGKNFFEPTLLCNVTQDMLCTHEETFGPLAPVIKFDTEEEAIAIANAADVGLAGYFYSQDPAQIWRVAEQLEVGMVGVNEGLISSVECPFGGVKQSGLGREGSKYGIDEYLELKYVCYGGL

[5] = mice, after 20 mg/kg BEN; cited from earlier work
[6] = humans, after 9 mg/m^2; cited from earlier work
[7] = test system: renal carcinoma cells (RCC); details: cited from earlier work
RXF-393 = details: mice, RXF-393 implanted subcutaneously or orthotopically under the renal capsule; cited from earlier work
CYP3A = details: preliminary experiments; cited from earlier work
[8] = but not plasma; cited from earlier work
[9] = preliminary experiments; cited from earlier work
[10] = cited from earlier work
[11] = Lot 4 +7 days (7 day old blood stored at 4 °C), 10% RBCs
[12] = mean over the lots of Table 1, 10% RBCs

Cc1cc(N(CCOS(C)(=O)=O)CCOS(C)(=O)=O)ccc1C=O [BEN, 4-[bis[2-[(methylsulfonyl)-oxy]ethyl]amino]-2-methyl-benzaldehyde]
BEN remaining (RBCs [1]; 10% RBCs, after 6 hours): 5% | BEN remaining (RBCs [1]; 10% RBCs, after one hour): 54% | BEN remaining (RBCs [1]; no RBCs, after 6 hours): 59% | BEN remaining (RBCs [1]; no RBCs, after one hour): 99% | time after which the concentration of BEN was halved (RBCs [2]): approximately 60 min | amount of BEN remaining (RBCs [3]; control sample without inhibitor, 10% RBCs, BEN 1 μg/mL): 0.5% | metabolism of BEN by lysed RBCs (lysed RBCs; 10% RBCs lysed by freeze-thaw, no cofactor added): did not metabolize BEN | metabolism of BEN by lysed RBCs (lysed RBCs; 10% lysed RBCs + NADH 500 μM): restored the ability of lysed RBCs to metabolize BEN | metabolism of BEN by lysed RBCs (lysed RBCs; 10% lysed RBCs + NADPH 500 μM): partially restored the ability of lysed RBCs to metabolize BEN | time by which the equilibrium between RBCs and plasma was complete (BEN blood partitioning): ≤ 5 min | average plasma to whole blood partition ratio (BEN blood partitioning; disulfiram 1 mM, BEN 1000 ng/mL, triplicate): 1.25 ± 0.08 | starting concentrations that display linear metabolism (RBCs [4]; 10% RBCs): below 400 ng/mL | Cl (RBCs [4]; Lot 1 human blood, 10% RBCs): 0.333 mL/min | Km (RBCs [4]; Lot 1 human blood, 10% RBCs): 196.3 ng/mL | Vmax (RBCs [4]; Lot 1 human blood, 10% RBCs): 65.44 ng/mL^−1•min^−1•[10% RBC]^−1 | Cl (RBCs [4]; Lot 2 human blood, 10% RBCs): 0.2736 mL/min | Km (RBCs [4]; Lot 2 human blood, 10% RBCs): 319.5 ng/mL | Vmax (RBCs [4]; Lot 2 human blood, 10% RBCs): 87.42 ng/mL^−1•min^−1•[10% RBC]^−1 | Cl (RBCs [4]; Lot 3 human blood, 10% RBCs): 0.282 mL/min | Km (RBCs [4]; Lot 3 human blood, 10% RBCs): 256.2 ng/mL | Vmax (RBCs [4]; Lot 3 human blood, 10% RBCs): 72.27 ng/mL^−1•min^−1•[10% RBC]^−1 | Cl (RBCs [4]; [11]): 0.1432 mL/min | Km (RBCs [4]; [11]): 699.6 ng/mL | Vmax (RBCs [4]; [11]): 100.2 ng/mL^−1•min^−1•[10% RBC]^−1 | Cl (RBCs [4]; Lot 4 human blood, 10% RBCs): 0.1859 mL/min | Km (RBCs [4]; Lot 4 human blood, 10% RBCs): 609.8 ng/mL | Vmax (RBCs [4]; Lot 4 human blood, 10% RBCs): 113.4 ng/mL^−1•min^−1•[10% RBC]^−1 | Cl (RBCs [4]; Lot 5 human blood, 10% RBCs): 0.1588 mL/min | Km (RBCs [4]; Lot 5 human blood, 10% RBCs): 481.8 ng/mL | Vmax (RBCs [4]; Lot 5 human blood, 10% RBCs): 76.5 ng/mL^−1•min^−1•[10% RBC]^−1 | Cl (RBCs [4]; Lot 6 human blood, 10% RBCs): 0.1836 mL/min | Km (RBCs [4]; Lot 6 human blood, 10% RBCs): 371.2 ng/mL | Vmax (RBCs [4]; Lot 6 human blood, 10% RBCs): 68.16 ng/mL^−1•min^−1•[10% RBC]^−1 | Average apparent Km (RBCs [4]; human RBC, abstract): 373 ng/mL | Cl, Mean (RBCs [4]; [12]): 0.22 mL/min | Vmax, Mean (RBCs [4]; [12]): 83.3 ng/mL^−1•min^−1•[10% RBC]^−1 | ability of isoform to metabolize BEN (purified human ALDH1A1; purified ALDH1A1, BEN 1000 ng/mL): showed the ability to metabolize BEN | rate of disappearance of BEN (purified human ALDH1A1; three independent experiments, 5 μg/mL purified enzyme, BEN 1000 ng/mL, 37 °C): 0.172 ng/min/μg of enzyme and 0.224 ng/min/μg of enzyme and 0.154 ng/min/μg of enzyme | ability of isoform to metabolize BEN (ALDH2): ALDH1A1 was the only isoform that showed the ability to metabolize BEN | ability of isoform to metabolize BEN (ALDH3A1): ALDH1A1 was the only isoform that showed the ability to metabolize BEN | ability of isoform to metabolize BEN (ALDH5A1): ALDH1A1 was the only isoform that showed the ability to metabolize BEN | exposures observed [5]: 16 ng/mL | exposures observed [6]: 14.5 ng/mL | activity in the NCI 60 cell line screen [7]: specific activity against renal carcinoma cells (RCC) | antitumor activity (RXF-393): demonstrated antitumor activity | metabolism in liver microsomal fraction (CYP3A): undergoes N-dealkylation | conversion in whole blood [8]: rapidly converted to its carboxylic acid analogue (BA) | metabolism in cytosolic fraction [9]: oxidized | in vitro half-life in plasma [10]: 22 min

CCN(CC)C(=S)SSC(=S)N(CC)CC [disulfiram]
inhibition of BEN metabolism (conversion of BEN to BA) in RBC (RBCs [3]; BEN 1 μg/mL): inhibited; also recorded: almost complete inhibition | inhibition of BEN metabolism by purified ALDH1A1 (purified human ALDH1A1; reaction mixture with 4 mM DTT, antibodies at 100x): did not inhibit

CC1=CC(=O)c2ccccc2C1=O [menadione]
inhibition of BEN metabolism compared with vehicle control (RBCs [3]; 3 mM menadione, 1.5% DMSO v:v, 10% RBCs): DMSO alone (1.5% DMSO v:v) caused the same extent of inhibition | inhibition of BEN metabolism (conversion of BEN to BA) in RBC (RBCs [3]; BEN 1 μg/mL): not inhibited; also recorded: only a partial inhibitory effect
